Test results as given in ChEMBL document CHEMBL4177755, “Combating Drug-Resistant Fungi with Novel Imperfectly Amphipathic Palindromic Peptides” (J Med Chem, 2018).

Key:
[1] = tested on: RAW264.7; assay: Cytotoxicity against mouse RAW264.7 cells assessed as decrease in cell viability at 64 uM after 24 hrs by MTT assay relative to control; format: cell-based; details: raw264.7, 24 h
Procedure, shortened: (§1)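 MTT viability assay. RAW264.7 or HEK293T cells at (1.0−2.0) × 10^5 per well were exposed to a peptide concentration series for 24 h at 37 °C in 5% CO2. MTT was then added at 0.5 mg/mL final for 4 h; formazan was dissolved in DMSO and read at 570 nm. Results average three independent trials.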

[2] = tested on: HEK-293T; assay: Cytotoxicity against HEK293T cells assessed as decrease in cell viability at 64 uM after 24 hrs by MTT assay relative to control; format: cell-based; details: human; procedure, shortened: as §1
[3] = tested on: Escherichia coli; assay: Antibacterial activity against Escherichia coli 1005 after 24 hrs; format: functional; details: Escherichia coli, 1005, 24 h
Procedure, shortened: (§2)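 Broth microdilution. Mid-log bacteria in MHB at a final (0.5−1) × 10^5 CFU/mL were mixed with equal volumes of peptide serially diluted in 0.2% BSA. Plates were incubated 24 h at 37 °C and read at A492. MIC is the lowest concentration inhibiting 95% of growth. Each test was repeated at least 3 times.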

[4] = Antibacterial activity against Salmonella pullorum ATCC 7913 after 24 hrs; format: functional, Salmonella enterica subsp. enterica serovar Pullorum; details: Salmonella enterica, ATCC 7913, 24 h; procedure, shortened: as §2
[5] = tested on: Staphylococcus aureus; assay: Antibacterial activity against Staphylococcus aureus ATCC 29213 after 24 hrs; format: functional; details: ATCC 29213, 24 h
Procedure, shortened: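 Modified NCCLS broth microdilution. Mid-log bacteria at (0.5−1) × 10^5 CFU/mL in MHB were mixed 1:1 with peptide serially diluted in 0.2% BSA and incubated 24 h at 37 °C. Absorbance was read at 492 nm; MIC is the lowest concentration inhibiting 95% of growth. At least 3 repeats.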

[6] = Bactericidal activity against Salmonella pullorum ATCC 7913; format: functional, Salmonella enterica subsp. enterica serovar Pullorum; details: Salmonella enterica, read-out: MBC99.9
Procedure, shortened: (§3)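 Wells from the 24 h, 37 °C MHB microdilution plates (bacteria at a final (0.5−1) × 10^5 CFU/mL; peptide diluted in 0.2% BSA) were plated on agar and incubated overnight. MBC is the lowest concentration killing >99.9% of cells. Each test was reproduced at least 3 times.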

[7] = tested on: Staphylococcus aureus; assay: Bactericidal activity against Staphylococcus aureus ATCC 25923; format: functional; details: read-out: MBC99.9; procedure, shortened: as §3
[8] = tested on: Candida albicans; assay: Antifungal activity against Candida albicans cgmcc 2.2086 after 48 hrs by broth microdilution method; format: functional; details: cgmcc 2.2086, 48 h
Procedure, shortened: (§4)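 Modified CLSI M27-A2 broth microdilution. Yeast at (0.5−1) × 10^3 CFU/mL in MOPS-buffered RPMI 1640 was mixed 1:1 with peptide serially diluted in 0.2% BSA and incubated 48 h at 28 °C. Absorbance was read at 492 nm; MIC is the lowest concentration inhibiting 95% of growth. Triplicate, three biological replicates.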

[9] = tested on: Candida albicans; assay: Antifungal activity against Candida albicans SP3903 after 48 hrs by broth microdilution method; format: functional; details: SP3903, 48 h; procedure, shortened: as §4
[10] = tested on: Candida albicans; assay: Antifungal activity against Candida albicans SP3902 after 48 hrs by broth microdilution method; format: functional; details: SP3902, 48 h; procedure, shortened: as §4
[11] = tested on: Candida albicans; assay: Antifungal activity against Candida albicans isolated from alveolar fluid after 48 hrs by broth microdilution method; format: functional; procedure, shortened: as §4
[12] = tested on: Candida albicans; assay: Antifungal activity against fluconazole-resistant Candida albicans 56214 after 48 hrs by broth microdilution method; format: functional; details: Candida albicans, 56214, 48 h; procedure, shortened: as §4
[13] = tested on: Pichia kudriavzevii; assay: Antifungal activity against Candida krusei cgmcc 2.1857 after 48 hrs by broth microdilution method; format: functional; details: cgmcc 2.1857, 48 h
Procedure, shortened: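 Modified CLSI M27-A2 broth microdilution. Yeast were suspended in MOPS-buffered RPMI 1640 at a final (0.5−1) × 10^3 CFU/mL and mixed 1:1 with peptide serially diluted in 0.2% BSA. Plates were incubated 48 h at 28 °C and read at A492. MIC is the lowest concentration giving 95% inhibition. Run in triplicate with three biological replicates.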

[14] = tested on: Candida albicans; assay: Fungicidal activity against Candida albicans cgmcc 2.2086 after 96 hrs; format: functional; details: cgmcc 2.2086, 96 h, read-out: MFC99.9
Procedure, shortened: (§5)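 After the 48 h, 28 °C broth microdilution in MOPS-buffered RPMI 1640 (inoculum (0.5−1) × 10^3 CFU/mL), 50 μL from each well was plated on YM agar for a further 48 h at 28 °C. MFC is the lowest concentration killing at least 99.9% of cells. Triplicate, three biological replicates.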

[15] = tested on: Candida albicans; assay: Fungicidal activity against Candida albicans SP3931 after 96 hrs; format: functional; details: SP3931, 96 h, read-out: MFC99.9; procedure, shortened: as §5
[16] = tested on: Candida albicans; assay: Fungicidal activity against Candida albicans SP3903 after 96 hrs; format: functional; details: SP3903, 96 h, read-out: MFC99.9; procedure, shortened: as §5
[17] = tested on: Candida albicans; assay: Fungicidal activity against Candida albicans isolated from alveolar fluid after 96 hrs; format: functional; details: read-out: MFC99.9; procedure, shortened: as §5
[18] = tested on: Candida albicans; assay: Fungicidal activity against fluconazole-resistant Candida albicans 56452 after 96 hrs; format: functional; details: Candida albicans, 56452, 96 h; read-out: MFC99.9; procedure, shortened: as §5
[19] = tested on: Erythrocyte; assay: Hemolytic activity in human RBC after 1 hr; format: ADME, cell-based
Procedure, shortened: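 Fresh human erythrocytes, diluted 10-fold in PBS pH 7.4, were mixed with equal volumes of peptide and held 1 h at 37 °C. After centrifugation at 1000g, supernatant hemoglobin was read at 576 nm. PBS set 0% and 0.1% Triton X-100 set 100% lysis. MHC is the concentration causing 10% hemolysis. At least three experiments were run, each in technical triplicate.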

[20] = tested on: Escherichia coli; assay: Antibacterial activity against Escherichia coli ATCC 25922 after 18 hrs in presence of NaCl by broth dilution method; format: functional; details: ATCC 25922, 18 h
[21] = tested on: Escherichia coli; assay: Antibacterial activity against Escherichia coli ATCC 25922 after 18 hrs in presence of NH4Cl by broth dilution method; format: functional; details: ATCC 25922, 18 h
[22] = tested on: Escherichia coli; assay: Antibacterial activity against Escherichia coli ATCC 25922 after 18 hrs in presence of MgCl2 by broth dilution method; format: functional; details: ATCC 25922, 18 h
[23] = tested on: Escherichia coli; assay: Antibacterial activity against Escherichia coli ATCC 25922 after 18 hrs in presence of FeCl3 by broth dilution method; format: functional; details: ATCC 25922, 18 h
[24] = tested on: Candida albicans; assay: Antifungal activity against Candida albicans cgmcc 2.2086 in presence of NaCl by broth dilution method; format: functional
[25] = tested on: Candida albicans; assay: Antifungal activity against Candida albicans cgmcc 2.2086 in presence of KCl by broth dilution method; format: functional
[26] = tested on: Candida albicans; assay: Antifungal activity against Candida albicans cgmcc 2.2086 in presence of NH4Cl by broth dilution method; format: functional
[27] = tested on: Candida albicans; assay: Antifungal activity against Candida albicans cgmcc 2.2086 in presence of MgCl2 by broth dilution method; format: functional
[28] = tested on: Candida albicans; assay: Antifungal activity against Candida albicans cgmcc 2.2086 in presence of CaCl2 by broth dilution method; format: functional

Which results are given for H-RWWRRWRRWWR-NH2?
Activity [1]: Toxic; Activity [2]: Toxic; MIC95 [3]: 8 µM; MIC95 [4]: 4 µM; MIC95 [5]: 4 µM; MBC [6]: 8 µM; MBC [7]: 16 µM; MIC95 [8]: 4 µM; MIC95 [9]: 2 µM; MIC95 [10]: 4 µM; MIC95 [11]: 4 µM; MIC95 [12]: 4 µM; MIC95 [13]: 2 µM; MFC [14]: 8 µM; MFC [15]: 16 µM; MFC [16]: 2 µM; MFC [17]: 8 µM; MFC [18]: 8 µM; HC10 [19]: > 128 µM; MIC [20]: 16 µM; MIC [21]: 16 µM; MIC [22]: 8 µM; MIC [23]: 16 µM; MIC [24]: 16 µM; MIC [25]: 8 µM; MIC [26]: 4 µM; MIC [27]: 8 µM; MIC [28]: 8 µM

For H-WWRRWRRWW-NH2, which Activity [1] is on record?
Its Activity is “Toxic”.

What about the Activity [2] of the same substance?
The Activity was “Toxic”.

What about the MIC95 [3] of the same substance?
The MIC95 was 4 µM.

What about the MIC95 [4] of the same substance?
The MIC95 was 8 µM.

And the MIC95 [5]?
The MIC95 was 4 µM.

And the MBC [6]?
The MBC was 16 µM.

What about the MBC [7] of the same substance?
Its MBC is 8 µM.

What about the MIC95 [8] of the same substance?
The MIC95 was 8 µM.

And the MIC95 [9]?
Its MIC95 is 4 µM.

And the MIC95 [10]?
The MIC95 was 8 µM.

And the MIC95 [11]?
Its MIC95 is 8 µM.

And the MIC95 [12]?
Its MIC95 is 4 µM.

What about the MIC95 [13] of the same substance?
Its MIC95 is 4 µM.

What about the MFC [14] of the same substance?
The MFC was 16 µM.

What about the MFC [15] of the same substance?
Its MFC is 32 µM.

What about the MFC [16] of the same substance?
The MFC was 4 µM.

And the MFC [17]?
Its MFC is 16 µM.

And the MFC [18]?
The MFC was 8 µM.

What about the HC10 [19] of the same substance?
The HC10 was > 128 µM.

What about the MIC [20] of the same substance?
Its MIC is 8 µM.

And the MIC [21]?
Its MIC is 8 µM.

And the MIC [22]?
The MIC was 4 µM.

And the MIC [23]?
Its MIC is 4 µM.

And the MIC [24]?
The MIC was 16 µM.

And the MIC [25]?
Its MIC is 16 µM.

What about the MIC [26] of the same substance?
Its MIC is 8 µM.

And the MIC [27]?
Its MIC is 8 µM.

And the MIC [28]?
Its MIC is 16 µM.
